The text below walks through data of ChEMBL document CHEMBL5357066, “Development of Novel Membrane Disrupting Lipoguanidine Compounds Sensitizing Gram-Negative Bacteria to Antibiotics” (ACS Med Chem Lett, 2024).

The test system of experiment [1] is Acinetobacter baumannii. Kind of experiment: Synergistic antibacterial activity against Acinetobacter baumannii ATCC 17978 assessed as rifampicin MIC at <=0.25 times MIC incubated for overnight by microbroth dilution checkerboard assay. The format is functional. A digest of the protocol: (§1)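 Checkerboard microdilution under MIC conditions (TSB, overnight, 37 °C). Two-fold series of each agent were combined on one plate before bacteria were added, and single-agent MICs were measured on the same plate. FIC = sum of combination MIC/alone MIC for each agent, taken from the most synergistic well. Three independent repeats, mean ± SD. ≤0.5 was taken as strong synergy and 0.5–<1 as weak.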
In general terms: Broth dilution looks for growth in wells or tubes with falling amounts of substance.

In experiment [2] the test system is Pseudomonas aeruginosa. The experiment is described as follows: Synergistic antibacterial activity against Pseudomonas aeruginosa PAO1 assessed as fold change in rifampicin MIC at <=0.25 times MIC incubated for overnight by microbroth dilution checkerboard assay relative to rifampicin alone. Format: functional. A digest of the protocol: (§2)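 Checkerboard microdilution in Tryptic Soy Broth, run like the MIC assay. Overnight TSB cultures were back-diluted to OD 0.01 and added 1:1 to the combined two-fold series of both agents, then incubated overnight at 37 °C. Growth/no-growth was called at <0.1 OD600. MICs alone were read on the same plates. FIC index came from the most synergistic well; three independent repeats, mean ± SD.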

Experiment [3] concerns Klebsiella pneumoniae. Kind of experiment: Synergistic antibacterial activity against Klebsiella pneumoniae NCTC 13368 assessed as rifampicin MIC at <=0.25 times MIC incubated for overnight by microbroth dilution checkerboard assay. Format: functional. A digest of the protocol:
as §1

For experiment [4], the system named is Escherichia coli. Kind of experiment: Synergistic antibacterial activity against Escherichia coli NCTC 12923 assessed as rifampicin MIC at <=0.25 times MIC incubated for overnight by microbroth dilution checkerboard assay. Format: functional. A digest of the protocol: as §1
Experiment [5] concerns Acinetobacter baumannii. Kind of experiment: Antibacterial activity against Acinetobacter baumannii AYE assessed as bacterial growth inhibition incubated for overnight by microbroth dilution method. Format: functional. The procedure, abridged: (§3)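 Broth microdilution in Tryptic Soy Broth. DMSO stocks were diluted in TSB as 2-fold series. Overnight TSB cultures were back-diluted to OD 0.01 and mixed 1:1 with compound. Incubation was overnight at 37 °C. MIC was the lowest concentration without visible growth (<0.1 OD600). DMSO vehicle was checked at equivalent concentrations.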

In experiment [6] the test system is Acinetobacter baumannii. Kind of experiment: Synergistic antibacterial activity against Acinetobacter baumannii ATCC 17978 assessed as fold change in rifampicin MIC at <=0.25 times MIC incubated for overnight by microbroth dilution checkerboard assay relative to rifampicin alone. Format: functional. The procedure, abridged:
as §1

Experiment [7] deals with Acinetobacter baumannii. Kind of experiment: Synergistic antibacterial activity against Acinetobacter baumannii AYE assessed as fold change in rifampicin MIC at <=0.25 times MIC incubated for overnight by microbroth dilution checkerboard assay relative to rifampicin alone. The format is functional. A digest of the protocol: as §1
For experiment [8], the system named is Acinetobacter baumannii. The experiment is described as follows: Antibacterial activity against Acinetobacter baumannii ATCC 17978 assessed as bacterial growth inhibition incubated for overnight by microbroth dilution method. Format: functional. A digest of the protocol: as §3
Experiment [9] relates to Pseudomonas aeruginosa. The experiment is described as follows: Synergistic antibacterial activity against Pseudomonas aeruginosa NCTC 13437 assessed as fold change in rifampicin MIC at <=0.25 times MIC incubated for overnight by microbroth dilution checkerboard assay relative to rifampicin alone. Format: functional. A digest of the protocol:
as §2

Experiment [10] concerns Pseudomonas aeruginosa. The experiment is described as follows: Antibacterial activity against Pseudomonas aeruginosa PAO1 assessed as bacterial growth inhibition incubated for overnight by microbroth dilution method. Format: functional. The procedure, abridged: as §3
For experiment [11], the system named is Klebsiella pneumoniae. Kind of experiment: Antibacterial activity against Klebsiella pneumoniae M6 assessed as bacterial growth inhibition incubated for overnight by microbroth dilution method.
Experiment [12] deals with Pseudomonas aeruginosa. The experiment is described as follows: Antibacterial activity against Pseudomonas aeruginosa NCTC 13437 assessed as bacterial growth inhibition incubated for overnight by microbroth dilution method. Format: functional. The procedure, abridged: as §3
The test system of experiment [13] is Pseudomonas aeruginosa. The experiment is described as follows: Synergistic antibacterial activity against Pseudomonas aeruginosa NCTC 13437 assessed as rifampicin MIC at <=0.25 times MIC incubated for overnight by microbroth dilution checkerboard assay. Format: functional. A digest of the protocol:
as §2

The subject of experiment [14] is Klebsiella pneumoniae. The experiment is described as follows: Synergistic antibacterial activity against Klebsiella pneumoniae NCTC 13368 assessed as fold change in rifampicin MIC at <=0.25 times MIC incubated for overnight by microbroth dilution checkerboard assay relative to rifampicin alone. Format: functional. The procedure, abridged: (§4)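 Checkerboard run under the MIC conditions (TSB, overnight, 37 °C). Antibiotic and lipoguanidine 2-fold series were combined on one plate before bacteria were added. Growth/no-growth was scored as for the MIC (<0.1 OD600). Single-agent MICs were measured on the same plates. Three independent repeats were done.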

Experiment [15] concerns Pseudomonas aeruginosa. Kind of experiment: Synergistic antibacterial activity against Pseudomonas aeruginosa PAO1 assessed as rifampicin MIC at <=0.25 times MIC incubated for overnight by microbroth dilution checkerboard assay. The format is functional. The procedure, abridged:
as §2

Experiment [16] relates to Klebsiella pneumoniae. The experiment is described as follows: Synergistic antibacterial activity against […] Klebsiella pneumoniae M6 assessed as rifampicin MIC at <=0.25 times MIC incubated for overnight by microbroth dilution checkerboard assay. The format is functional. A digest of the protocol: as §4
Experiment [17] has as its system Escherichia coli. Kind of experiment: Synergistic antibacterial activity against Escherichia coli NCTC 12923 assessed as fold change in rifampicin MIC at <=0.25 times MIC incubated for overnight by microbroth dilution checkerboard assay relative to rifampicin alone. Format: functional. The procedure, abridged:
as §1

Experiment [18] has as its system Escherichia coli. Kind of experiment: Antibacterial activity against Escherichia coli NCTC 12923 assessed as bacterial growth inhibition incubated for overnight by microbroth dilution method. Format: functional. A digest of the protocol:
as §3

In experiment [19] the test system is Klebsiella pneumoniae. The experiment is described as follows: Synergistic antibacterial activity against […] Klebsiella pneumoniae M6 assessed as fold change in rifampicin MIC at <=0.25 times MIC incubated for overnight by microbroth dilution checkerboard assay relative to rifampicin alone. Format: functional. The procedure, abridged: as §4

Experiment [20] concerns Klebsiella pneumoniae. Kind of experiment: Antibacterial activity against ESBL Klebsiella pneumoniae NCTC 13368 assessed as bacterial growth inhibition incubated for overnight by microbroth dilution method.
For experiment [21], the system named is Acinetobacter baumannii. The experiment is described as follows: Synergistic antibacterial activity against Acinetobacter baumannii AYE assessed as rifampicin MIC at <=0.25 times MIC incubated for overnight by microbroth dilution checkerboard assay. The format is functional. A digest of the protocol:
as §1

The test system of experiment [22] is Acinetobacter baumannii. The experiment is described as follows: Synergistic antibacterial activity against Acinetobacter baumannii AYE assessed as rifampicin MIC at 30 microg/ml incubated for overnight by microbroth dilution checkerboard assay. Format: functional. To be noted: dose 30 µg/ml.
The subject of experiment [23] is Klebsiella pneumoniae. Kind of experiment: Synergistic antibacterial activity against Klebsiella pneumoniae NCTC 13368 assessed as rifampicin MIC at 30 microg/ml incubated for overnight by microbroth dilution checkerboard assay. The format is functional. Particulars: dose 30 µg/ml.
Experiment [24] has as its system Klebsiella pneumoniae. The experiment is described as follows: Synergistic antibacterial activity against Klebsiella pneumoniae M6 assessed as rifampicin MIC at 30 microg/ml incubated for overnight by microbroth dilution checkerboard assay. Format: functional. Particulars: dose 30 µg/ml.
Experiment [25] deals with Pseudomonas aeruginosa. Kind of experiment: Synergistic antibacterial activity against Pseudomonas aeruginosa PAO1 assessed as rifampicin MIC at 30 microg/ml incubated for overnight by microbroth dilution checkerboard assay. Particulars: dose 30 µg/ml. Format: functional. The procedure, abridged:
(§5)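 Fixed-concentration combination MIC in TSB. The first agent was set in a two-fold dilution series (100 µL/well), then 50 µL/well of the second agent at a fixed concentration was added; PMBN was fixed at 30 µg/mL. Bacteria at OD 0.02 (50 µL) went into 150 µL of compounds, overnight at 37 °C. MIC was the lowest concentration without visible growth (<0.1 OD600).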

Experiment [26] deals with Pseudomonas aeruginosa. The experiment is described as follows: Synergistic antibacterial activity against Pseudomonas aeruginosa NCTC 13437 assessed as rifampicin MIC at 30 microg/ml incubated for overnight by microbroth dilution checkerboard assay. The format is functional. Particulars: dose 30 µg/ml. A digest of the protocol:
as §5

The test system of experiment [27] is Acinetobacter baumannii. The experiment is described as follows: Synergistic antibacterial activity against Acinetobacter baumannii ATCC 17978 assessed as rifampicin MIC at 30 microg/ml incubated for overnight by microbroth dilution checkerboard assay. Particulars: dose 30 µg/ml. The format is functional.
The subject of experiment [28] is Escherichia coli. The experiment is described as follows: Synergistic antibacterial activity against Escherichia coli NCTC 12923 assessed as rifampicin MIC at 30 microg/ml incubated for overnight by microbroth dilution checkerboard assay. Format: functional. Particulars: dose 30 µg/ml.

Regarding `NCCCCN=C(N)N` [AGMATINE], the MIC (as a rule, the least concentration at which growth counts as inhibited) in the experiment with Acinetobacter baumannii [1] was 4 µg/mL; in the experiment on Klebsiella pneumoniae [3] it was 32 µg/mL; with Escherichia coli [4], 32 µg/mL; in the experiment with Acinetobacter baumannii [5] it was above 128 µg/mL; with Acinetobacter baumannii [8], above 128 µg/mL; with Pseudomonas aeruginosa [10], above 128 µg/mL. Moreover, the MIC in the experiment with Klebsiella pneumoniae [11] was above 128 µg/mL; in the experiment with Pseudomonas aeruginosa [12], above 128 µg/mL; with Pseudomonas aeruginosa [13], 32 µg/mL; with Pseudomonas aeruginosa [15], 32 µg/mL; in the experiment on Klebsiella pneumoniae [16], 32 µg/mL; with Escherichia coli [18], above 128 µg/mL. In addition, the minimum inhibitory concentration (MIC) in the experiment on Klebsiella pneumoniae [20] was above 128 µg/mL; with Acinetobacter baumannii [21], 16 µg/mL. Moreover, the “fold change (FC)” value with Pseudomonas aeruginosa [2], in the experiment on Acinetobacter baumannii [6], in the experiment on Acinetobacter baumannii [7], in the experiment on Pseudomonas aeruginosa [9], with Klebsiella pneumoniae [14] and in the experiment with Escherichia coli [17] was 0 each time. In addition, in the experiment on Klebsiella pneumoniae [19], the “fold change (FC)” value came out at 0.
Take `CC(C)C[C@@H]1NC(=O)[C@@H](Cc2ccccc2)NC(=O)[C@H](CCN)NC(=O)[C@@H](NC(=O)[C@H](CCN)NC(=O)[C@@H](N)[C@@H](C)O)CCNC(=O)[C@H]([C@@H](C)O)NC(=O)[C@@H](CCN)NC(=O)[C@H](CCN)NC1=O`: the minimum inhibitory concentration (MIC) was 0.25 µg/mL in the experiment on Acinetobacter baumannii [22]; 1 µg/mL in the experiment with Klebsiella pneumoniae [23]; 0.5 µg/mL in the experiment on Klebsiella pneumoniae [24]; at most 0.125 µg/mL in the experiment with Pseudomonas aeruginosa [25]; at most 0.125 µg/mL with Pseudomonas aeruginosa [26]; at most 0.125 µg/mL with Acinetobacter baumannii [27]. Besides, the MIC in the experiment with Escherichia coli [28] is at most 0.125 µg/mL.
